Source: the M2OR odorant receptor database

Tests used:
Conditions in all cases: stereoisomer not certain
[1] = molecular target: OR5H1 (Homo sapiens) (UniProt A6NKK0)
How it was run: (§1)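 Each receptor–molecule pair is labelled responsive or non-responsive (inactive) according to whether the original authors judged the measured signal statistically different from baseline. The data were taken from the main text and supplementary material of published papers and checked for typos and inconsistencies. Assay methods differed by source, with transient luciferase assays in mammalian cell lines being common.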

[2] = test system: OR5H1 F17L A30T H56Q
How it was run: as §1

[3] = test system: OR5H1 T181N
Sequence of OR5H1 T181N (as listed by the source, stated change not applied): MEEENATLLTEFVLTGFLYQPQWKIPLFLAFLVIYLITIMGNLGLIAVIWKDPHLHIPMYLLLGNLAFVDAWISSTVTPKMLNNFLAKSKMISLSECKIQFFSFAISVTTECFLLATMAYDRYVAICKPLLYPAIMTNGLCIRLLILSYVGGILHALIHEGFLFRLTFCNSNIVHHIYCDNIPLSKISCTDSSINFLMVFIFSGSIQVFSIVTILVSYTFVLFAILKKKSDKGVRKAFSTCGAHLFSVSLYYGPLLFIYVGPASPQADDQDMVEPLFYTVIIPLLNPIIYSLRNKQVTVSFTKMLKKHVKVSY
How it was run: as §1

[4] = molecular target: OR5H14 (Homo sapiens) (UniProt A6NHG9)
Sequence of OR5H14 (Homo sapiens) (A6NHG9 whole entry): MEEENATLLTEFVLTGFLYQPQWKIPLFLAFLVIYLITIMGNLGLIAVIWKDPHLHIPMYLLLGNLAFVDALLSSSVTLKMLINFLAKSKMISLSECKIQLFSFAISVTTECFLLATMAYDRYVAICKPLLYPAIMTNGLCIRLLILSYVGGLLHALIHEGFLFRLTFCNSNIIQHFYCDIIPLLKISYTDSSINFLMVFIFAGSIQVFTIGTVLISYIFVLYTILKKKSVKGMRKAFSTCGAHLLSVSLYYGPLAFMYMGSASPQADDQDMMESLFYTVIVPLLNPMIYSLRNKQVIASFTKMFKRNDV
How it was run: as §1

[5] = molecular target: OR5H15 (Homo sapiens) (UniProt A6NDH6)
Sequence of OR5H15 (Homo sapiens) (A6NDH6 whole entry): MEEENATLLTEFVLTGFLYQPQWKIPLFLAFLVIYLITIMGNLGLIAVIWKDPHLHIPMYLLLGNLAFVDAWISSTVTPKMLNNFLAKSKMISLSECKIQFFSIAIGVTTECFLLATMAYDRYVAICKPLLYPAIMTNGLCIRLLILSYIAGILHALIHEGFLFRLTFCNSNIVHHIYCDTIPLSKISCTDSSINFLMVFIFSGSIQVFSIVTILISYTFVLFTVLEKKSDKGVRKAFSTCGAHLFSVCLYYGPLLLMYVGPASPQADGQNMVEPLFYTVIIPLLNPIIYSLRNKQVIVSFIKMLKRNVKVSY
How it was run: as §1

[6] = test system: OR5H1
Sequence of OR5H1 (as listed by the source): as the sequence (as listed by the source, stated change not applied) above, with I153L, N181I counted along it
How it was run: as §1

[7] = test system: OR5H2
Sequence of OR5H2 (as listed by the source): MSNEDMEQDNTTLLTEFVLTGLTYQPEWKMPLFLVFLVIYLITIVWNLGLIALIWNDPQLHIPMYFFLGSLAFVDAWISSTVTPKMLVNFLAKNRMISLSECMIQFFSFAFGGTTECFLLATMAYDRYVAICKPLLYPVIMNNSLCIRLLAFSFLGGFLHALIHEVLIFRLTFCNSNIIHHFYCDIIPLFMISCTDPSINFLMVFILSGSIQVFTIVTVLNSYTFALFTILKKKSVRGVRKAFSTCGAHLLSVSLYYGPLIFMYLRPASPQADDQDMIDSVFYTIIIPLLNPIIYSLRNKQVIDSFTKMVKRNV
How it was run: as §1

[8] = molecular target: OR5H6 (Homo sapiens) (UniProt Q8NGV6)
Sequence of OR5H6 (Homo sapiens) (Q8NGV6 whole entry): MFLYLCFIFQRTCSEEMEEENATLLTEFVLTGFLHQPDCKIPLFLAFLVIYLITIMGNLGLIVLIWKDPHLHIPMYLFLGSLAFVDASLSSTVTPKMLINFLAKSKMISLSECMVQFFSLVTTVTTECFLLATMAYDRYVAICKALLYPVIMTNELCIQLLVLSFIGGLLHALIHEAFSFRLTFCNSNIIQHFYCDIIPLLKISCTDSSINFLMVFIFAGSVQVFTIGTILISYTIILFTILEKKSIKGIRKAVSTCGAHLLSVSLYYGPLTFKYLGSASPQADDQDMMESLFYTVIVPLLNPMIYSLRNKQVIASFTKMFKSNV
How it was run: as §1

[9] = molecular target: OR5G3 (Homo sapiens) (UniProt P0C626)
Sequence of OR5G3 (Homo sapiens) (P0C626 whole entry): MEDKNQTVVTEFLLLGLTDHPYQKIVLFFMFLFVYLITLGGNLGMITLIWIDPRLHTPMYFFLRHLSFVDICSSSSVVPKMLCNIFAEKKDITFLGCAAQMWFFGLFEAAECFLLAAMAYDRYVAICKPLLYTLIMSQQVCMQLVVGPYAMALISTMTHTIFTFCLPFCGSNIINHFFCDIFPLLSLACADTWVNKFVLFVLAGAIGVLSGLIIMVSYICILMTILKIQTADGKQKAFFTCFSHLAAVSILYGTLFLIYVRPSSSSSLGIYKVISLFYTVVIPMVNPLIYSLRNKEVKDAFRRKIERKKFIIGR
How it was run: as §1

[10] = molecular target: OR5H8 (Homo sapiens) (UniProt P0DN80)
Sequence of OR5H8 (Homo sapiens) (P0DN80 whole entry): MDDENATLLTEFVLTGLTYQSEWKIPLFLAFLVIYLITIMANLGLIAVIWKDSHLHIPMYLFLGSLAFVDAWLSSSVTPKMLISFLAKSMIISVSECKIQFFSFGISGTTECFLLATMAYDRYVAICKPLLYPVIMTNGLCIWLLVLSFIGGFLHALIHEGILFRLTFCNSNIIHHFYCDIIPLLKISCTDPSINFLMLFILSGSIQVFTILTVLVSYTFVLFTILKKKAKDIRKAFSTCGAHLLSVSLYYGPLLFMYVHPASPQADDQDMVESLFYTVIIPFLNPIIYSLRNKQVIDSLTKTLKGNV
How it was run: as §1

Measured: odorant receptor agonist call;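 further: active if original authors judged signal statistically different from baseline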

Sequence of OR5H1 (Homo sapiens) (A6NKK0 whole entry): as the sequence (as listed by the source, stated change not applied) above, with N181T counted along it

C=CCOC(=O)Cc1ccccc1
not listed: [9] | [10]
inactive: all other assays above

Cc1c([N+](=O)[O-])c(C)c([N+](=O)[O-])c(C(C)(C)C)c1[N+](=O)[O-]
inactive: [9] | [4] | [5] | [7] | [8] | [10]
